Results on 1 compound are retold here after ChEMBL document CHEMBL4354869, “pH-Dependent Grafting of Cancer Cells with Antigenic Epitopes Promotes Selective Antibody-Mediated Cytotoxicity” (J Med Chem, 2020).

Active and inactive are the calls of the source. The rule behind the calls is not given here. Peptide text beside a SMILES is read from it. * marks the point of attachment. Dnp = O=[N+]([O-])c1ccc(*)c([N+](=O)[O-])c1

Series [1] has as its system MDA-MB-231. Kind of series: Induction of antibody dependent cytotoxicity against human MDA-MB-231 cells assessed as cell lysis at >1 uM incubated for 5 mins at pH 6 followed by compound washout prior to anti-DNP antibody addition for 30 mins and subsequent human PBMC addition at 5:1 effector to target ratio measured after 4 hrs by LDH release assay. The format is functional, cell-based. On the technique in general: LDH leaks from cells whose membrane has failed.

The test system of series [2] is MDA-MB-231. As to the kind of experiment: Induction of complement dependent cytotoxicity against human MDA-MB-231 cells assessed as cell lysis at 1 uM incubated for 5 mins at pH 6 followed by compound washout prior to anti-DNP antibody addition for 30 mins and subsequent pooled human serum addition measured after 4 hrs by LDH release assay relative to control. The format is functional. Summed up:
(§1)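 240000 MDA-MB-231 exposed in suspension to 1 μM conjugate for 5 min, 37 °C, at pH 7.4 or 6.0, washed, 25 μg/mL unlabeled anti-DNP rabbit polyclonal 30 min 4 °C, then 12.5% pooled human complement serum in DMEM 4 h at 37 °C. Supernatant LDH (A490/A680); % lysis vs antibody-only cells without peptide.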

For series [3], the system named is MDA-MB-231. Kind of series: Induction of opsonization in human MDA-MB-231 cells assessed as increase in recruitment of anti-DNP antibody to cell surface at 1 uM measured after 1 hr at pH 6 to 7.4 by AlexaFluor-488-conjugated anti-DNP antibody based flow cytometry. The format is functional. On the technique in general: A flow cytometer gives signals particle by particle.

In series [4] the test system is MDA-MB-231. Kind of series: Induction of opsonization in human MDA-MB-231 cells assessed as increase in recruitment of anti-DNP antibody to cell surface at 1 uM preincubated for 5 mins at pH 6 to 7.4 followed by pooled human serum addition and measured in presence of FITC-labeled anti-human IgG antibody based flow cytometry. In kind it is functional. Summed up: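 300000 MDA-MB-231 in suspension exposed to 1 μM conjugate 5 min, 37 °C, pH 7.4 or 6.0; washed; blocked with human IgG isotype control 100 μg/mL, 20 min 4 °C; 12.5% pooled human complement serum 20 min 4 °C; then 25 μg/mL FITC anti-human IgG 30 min 4 °C; PFA-fixed, flow cytometry; fold over pH 7.4 serum-only.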

Series [5] relates to MDA-MB-231. As to the kind of experiment: Induction of complement dependent cytotoxicity against human MDA-MB-231 cells assessed as cell lysis at 1 uM incubated for 5 mins at pH 7.4 followed by compound washout prior to anti-DNP antibody addition for 30 mins and subsequent pooled human serum addition measured after 4 hrs by LDH release assay. In kind it is functional, cell-based. An outline of the steps: as §1

The test system of series [6] is MDA-MB-231. As to the kind of experiment: Induction of antibody dependent cytotoxicity against human MDA-MB-231 cells assessed as increase in cell lysis incubated for 5 mins at pH 6 to 7.4 followed by compound washout prior to anti-DNP antibody addition for 30 mins and subsequent human PBMC addition at 5:1 effector to target ratio measured after 4 hrs by LDH release assay. The format is functional, cell-based.

Series [7] relates to MDA-MB-231. Kind of series: Induction of antibody dependent cytotoxicity against human MDA-MB-231 cells assessed as induction of cell lysis at >500 nM incubated for 5 mins at pH 6 to 7.4 followed by compound washout prior to anti-DNP antibody addition for 30 mins and subsequent human haNK cell addition at 5:1 effector to target ratio measured after 4 hrs by LDH release assay. In kind it is functional, cell-based. Summed up:
(§2)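 150000 MDA-MB-231 given conjugate 5 min at 37 °C, pH 7.4 or 6.0, washed at 4 °C, 25 μg/mL anti-DNP rabbit polyclonal 30 min 4 °C, then effectors 4 h at 37 °C: single-donor PBMCs at 50:1 in RPMI 1640, or haNK (F176V CD16 NK-92, IL-2-grown) at 5:1 in MEMα. Supernatant LDH; % lysis vs antibody+effector without peptide; mean ± SEM, n = 3–12.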

The test system of series [8] is MDA-MB-231. As to the kind of experiment: Cytotoxicity against human MDA-MB-231 cells assessed as increase in cell lysis at 0.5 to 1 uM incubated for 5 mins at pH 6 to 7.4 followed by compound washout prior to anti-FITC polyclonal rabbit antibody addition for 30 mins and subsequent human haNK cell addition at 5:1 effector to target ratio measured after 4 hrs by LDH release assay. In kind it is cell-based. To be noted: mda-mb-231, pH 6, 1 µM. Summed up:
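150000 target cells (MDA-MB-231; also LnCap, SK-OV-3 with haNK) treated with conjugate 5 min at 37 °C, pH 7.4 or 6.0, washed, 25 μg/mL anti-FITC rabbit polyclonal 30 min 4 °C, then 4 h at 37 °C with PBMCs at 50:1 (RPMI) or haNK at 5:1 (MEMα). LDH release; % lysis relative to antibody-only pH 7.4 cells; mean ± SEM, n = 3–12.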

Series [9] has as its system MDA-MB-231. As to the kind of experiment: Cytotoxicity against human MDA-MB-231 cells assessed as increase in cell lysis at 0.5 to 1 uM incubated for 5 mins at pH 6 to 7.4 followed by compound washout prior to anti-FITC polyclonal rabbit antibody addition for 30 mins and subsequent human PBMC addition at 5:1 effector to target ratio measured after 4 hrs by LDH release assay. The format is cell-based. The note with it: mda-mb-231, pH 6, 1 µM.

For series [10], the system named is MDA-MB-231. Kind of series: Induction of antibody dependent cytotoxicity against human MDA-MB-231 cells assessed as cell lysis at 1 uM incubated for 5 mins at pH 6 followed by compound washout prior to anti-DNP antibody addition for 30 mins and subsequent human PBMC addition at 5:1 effector to target ratio measured after 4 hrs by LDH release assay relative to control. In kind it is functional.

For series [11], the system named is MDA-MB-231. As to the kind of experiment: Induction of opsonization in human MDA-MB-231 cells assessed as increase in recruitment of anti-DNP antibody to cell surface at 1 uM preincubated with AlexaFluor-488-conjugated anti-DNP antibody for 30 mins followed by cell addition at pH 6 to 7.4 by flow cytometry. The format is functional, cell-based.
Series [12] has as its system MDA-MB-231. Kind of series: Induction of antibody dependent cytotoxicity against human MDA-MB-231 cells assessed as cell lysis at 500 nM incubated for 5 mins at pH 6 to 7.4 followed by compound washout prior to anti-DNP antibody addition for 30 mins and subsequent human haNK cell addition at 5:1 effector to target ratio measured after 4 hrs by LDH release assay relative to control. The format is functional. An outline of the steps:
as §2

Series [13] relates to MDA-MB-231. Kind of series: Induction of antibody dependent cytotoxicity against human MDA-MB-231 cells assessed as cell lysis at 0.1 uM incubated for 5 mins at pH 6 followed by compound washout prior to anti-DNP antibody addition for 30 mins and subsequent human PBMC addition at 5:1 effector to target ratio measured after 4 hrs by LDH release assay relative to control. The format is functional.

The test system of the next series is Lipid bilayer. Kind of series: Binding affinity to POPC large unilamellar vesicle at 1:300 ratio measured after 30 mins at pH 5 to 7.4 by circular dichroism spectroscopic analysis. Summed up: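 Peptide (20 μM stock in 5 mM sodium phosphate pH 8.0; 7 μM final) mixed with POPC LUVs (extruded, 100 nm pores) at 1:300, pH lowered with HCl, 30 min RT. Far-UV CD 260–200 nm in 0.1 cm cuvette, ≥5 scans averaged, liposome spectrum subtracted; expressed as mean residue molar ellipticity.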

Turning to `CC[C@H](C)[C@H](NC(=O)[C@@H]1CCCN1C(=O)[C@H](CC(N)=O)NC(=O)[C@H](CCC(N)=O)NC(=O)[C@H](CCC(=O)O)NC(=O)[C@@H](N)CCCCNc1ccc([N+](=O)[O-])cc1[N+](=O)[O-])C(=O)N[C@@H](Cc1ccc(O)cc1)C(=O)N[C@@H](Cc1c[nH]c2ccccc12)C(=O)N[C@@H](C)C(=O)N[C@@H](CCCNC(=N)N)C(=O)N[C@@H](Cc1ccc(O)cc1)C(=O)N[C@@H](C)C(=O)N[C@@H](CC(=O)O)C(=O)N[C@@H](Cc1c[nH]c2ccccc12)C(=O)N[C@@H](CC(C)C)C(=O)N[C@@H](Cc1ccccc1)C(=O)N[C@H](C(=O)N[C@H](C(=O)N1CCC[C@H]1C(=O)N[C@@H](CC(C)C)C(=O)N[C@@H](CC(C)C)C(=O)N[C@@H](CC(C)C)C(=O)N[C@@H](CC(C)C)C(=O)N[C@@H](CCC(=O)O)C(=O)N[C@@H](CC(C)C)C(=O)N[C@@H](C)C(=O)N[C@@H](CC(C)C)C(=O)N[C@@H](CC(C)C)C(=O)N[C@H](C(=O)N[C@@H](CC(=O)O)C(=O)N[C@@H](C)C(=O)N[C@@H](CC(=O)O)C(=O)N[C@@H](CCC(=O)O)C(=O)NCC(=O)N[C@H](C(=O)NCC(N)=O)[C@@H](C)O)C(C)C)[C@@H](C)O)[C@@H](C)O` (H-K(Dnp)EQNPIYWARYADWLFTTPLLLLELALLVDADEGTG-NH2), the outcome in the series on MDA-MB-231 [1], with MDA-MB-231 [5] and in the series with MDA-MB-231 [7] was inactive. Besides, the Activity with MDA-MB-231 [2] is 10%; with MDA-MB-231 [6], “Dose-dependent effect”; in the series with MDA-MB-231 [8] it was “Non-Toxic”; in the series with MDA-MB-231 [9] it was “Non-Toxic”; with MDA-MB-231 [10], 40%; in the series on MDA-MB-231 [12], 40%. Also, in the series on MDA-MB-231 [13], the Activity is 20%. For the same compound, the outcome with MDA-MB-231 [3], with MDA-MB-231 [4], in the series with MDA-MB-231 [11] and in the series on Lipid bilayer was Active.
